This is an account of results in ChEMBL document CHEMBL4014339, “Discovery of 1,4-Benzodiazepine-2,5-dione (BZD) Derivatives as Dual Nucleotide Binding Oligomerization Domain Containing 1/2 (NOD1/NOD2) Antagonists Sensitizing Paclitaxel (PTX) To Suppress Lewis Lung Carcinoma (LLC) Growth in Vivo” (J Med Chem, 2017).

pIC50: −log10 of the molar value.

T2 sequence (Q9HC29 whole entry, the tested form may be a part): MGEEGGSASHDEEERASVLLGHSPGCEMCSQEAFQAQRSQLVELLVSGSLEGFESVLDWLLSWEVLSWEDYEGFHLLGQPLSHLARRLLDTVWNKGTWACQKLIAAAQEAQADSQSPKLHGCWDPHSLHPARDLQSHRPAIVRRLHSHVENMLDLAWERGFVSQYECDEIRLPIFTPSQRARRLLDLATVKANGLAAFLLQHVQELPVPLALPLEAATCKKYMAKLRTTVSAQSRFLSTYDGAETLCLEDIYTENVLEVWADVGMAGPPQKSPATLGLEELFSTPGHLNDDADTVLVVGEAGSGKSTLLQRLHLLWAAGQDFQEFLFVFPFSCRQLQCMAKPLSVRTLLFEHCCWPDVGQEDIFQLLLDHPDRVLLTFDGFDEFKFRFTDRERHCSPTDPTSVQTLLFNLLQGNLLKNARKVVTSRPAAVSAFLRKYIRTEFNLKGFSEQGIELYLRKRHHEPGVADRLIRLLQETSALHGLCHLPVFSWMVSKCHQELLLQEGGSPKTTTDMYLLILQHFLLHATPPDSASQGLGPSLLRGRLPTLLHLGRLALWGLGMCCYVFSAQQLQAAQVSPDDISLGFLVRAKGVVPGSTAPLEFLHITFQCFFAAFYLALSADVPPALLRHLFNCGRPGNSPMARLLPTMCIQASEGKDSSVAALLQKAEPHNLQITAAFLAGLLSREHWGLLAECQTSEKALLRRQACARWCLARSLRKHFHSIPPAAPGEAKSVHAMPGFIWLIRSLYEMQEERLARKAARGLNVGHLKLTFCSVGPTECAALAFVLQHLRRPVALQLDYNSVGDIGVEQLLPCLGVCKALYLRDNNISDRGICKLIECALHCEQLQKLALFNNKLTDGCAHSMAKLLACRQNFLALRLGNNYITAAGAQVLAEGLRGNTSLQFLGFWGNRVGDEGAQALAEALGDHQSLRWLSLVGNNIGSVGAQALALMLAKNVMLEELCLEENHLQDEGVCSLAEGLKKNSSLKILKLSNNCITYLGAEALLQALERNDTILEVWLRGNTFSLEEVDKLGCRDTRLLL

The target of one series is T1, Nucleotide-binding oligomerization domain-containing protein 1 (Homo sapiens) (UniProt Q9Y239).
T1 sequence (whole entry): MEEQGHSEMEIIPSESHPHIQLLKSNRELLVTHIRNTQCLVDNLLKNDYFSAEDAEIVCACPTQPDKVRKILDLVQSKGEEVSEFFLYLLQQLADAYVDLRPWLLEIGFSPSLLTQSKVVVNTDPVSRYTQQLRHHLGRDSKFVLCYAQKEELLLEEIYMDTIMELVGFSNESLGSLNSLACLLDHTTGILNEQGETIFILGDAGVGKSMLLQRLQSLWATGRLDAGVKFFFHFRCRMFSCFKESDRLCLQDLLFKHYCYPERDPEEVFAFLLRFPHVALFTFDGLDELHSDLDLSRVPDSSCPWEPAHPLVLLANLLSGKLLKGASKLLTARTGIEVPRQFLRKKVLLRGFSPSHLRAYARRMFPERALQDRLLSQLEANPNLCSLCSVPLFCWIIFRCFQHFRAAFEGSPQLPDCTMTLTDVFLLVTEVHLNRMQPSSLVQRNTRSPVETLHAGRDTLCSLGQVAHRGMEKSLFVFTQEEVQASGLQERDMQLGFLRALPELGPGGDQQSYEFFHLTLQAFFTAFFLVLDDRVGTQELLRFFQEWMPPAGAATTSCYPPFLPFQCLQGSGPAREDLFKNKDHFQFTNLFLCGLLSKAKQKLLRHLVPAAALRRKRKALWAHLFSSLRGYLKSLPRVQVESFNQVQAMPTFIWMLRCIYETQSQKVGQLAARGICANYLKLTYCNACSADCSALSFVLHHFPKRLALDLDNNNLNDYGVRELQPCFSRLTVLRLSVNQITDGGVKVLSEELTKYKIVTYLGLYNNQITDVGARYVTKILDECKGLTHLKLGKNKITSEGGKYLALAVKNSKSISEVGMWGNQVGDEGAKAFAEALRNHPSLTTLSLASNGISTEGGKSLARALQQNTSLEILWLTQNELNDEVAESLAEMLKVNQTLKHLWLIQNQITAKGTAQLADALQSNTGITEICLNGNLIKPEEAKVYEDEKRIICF
Put plainly: Antagonist activity at human NOD1 expressed in HEK-Blue cells assessed as inhibition of C12-iE-DAP-stimulated cell activation at 10 uM preincubated for 3 hrs followed by C12-iE-DAP addition measured after 20 hrs by SEAP reporter gene assay. The class given is cell-based.
Conditions: not given
Summed up:
(§1)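 HEK-Blue hNOD1 or hNOD2 cells preincubated with compound 3 h, then stimulated 20 h with C12-iE-DAP 50 ng/mL (NOD1) or MDP 100 ng/mL (NOD2); SEAP in supernatant quantified. Primary screen at 10 μM, hits repeated in triplicate; IC50 from dose-response, mean ± SD (n = 3), only for compounds reaching ≥50% inhibition at the screening concentration.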
As for `CCN(CC)C(=O)CC[C@H]1NC(=O)c2cc(Oc3cccc(N(C)C)c3)c(NC(=O)COCc3ccccc3)cc2NC1=O`, the inhibition (as a rule, how much of the control response was suppressed) stood at 80.8%.
Consider `COC(=O)CC[C@H]1NC(=O)c2cc(Oc3cccc(N(C)C)c3)c(NC(=O)COCc3ccc(C#N)cc3)cc2NC1=O`, for which the inhibition came to 59.6%.
`CN(C)c1cccc(Oc2cc3c(cc2NC(=O)COCc2ccccc2)NC(=O)[C@@H](CCC(=O)NC(C)(C)C)NC3=O)c1`: the inhibition is 87.6%.
On the same count and under the same terms, with `CN(C)c1cccc(Oc2cc3c(cc2NC(=O)COCc2ccc(C(F)(F)F)cc2)NC(=O)[C@@H](CCC(=O)N2CCC(F)CC2)NC3=O)c1` the figure was 92.6%; with `COC(=O)CC[C@H]1NC(=O)c2cc(Oc3cccc(N(C)C)c3)c(NC(=O)COCc3ccc(Cl)cc3)cc2NC1=O`, 90.6%.

A further series concerns the target T2, Nucleotide-binding oligomerization domain-containing protein 2 (Homo sapiens, UniProt Q9HC29). In words: Antagonist activity at human NOD2 expressed in HEK-Blue cells assessed as inhibition of MDP-stimulated cell activation at 5 uM preincubated for 3 hrs followed by MDP addition measured after 20 hrs by SEAP reporter gene assay.
Conditions: not given
The class given is cell-based. Background: In a reporter assay the amount or activity of a reporter protein is the signal.
In the case of `CCN(CC)C(=O)CC[C@H]1NC(=O)c2cc(Oc3cccc(N(C)C)c3)c(NC(=O)COCc3ccccc3)cc2NC1=O`, the inhibition came out at 60.8%.
For the compound `COC(=O)CC[C@H]1NC(=O)c2cc(Oc3cccc(N(C)C)c3)c(NC(=O)COCc3ccc(C#N)cc3)cc2NC1=O`, the inhibition was 72.8%.
Still for that read-out and setting: under `CN(C)c1cccc(Oc2cc3c(cc2NC(=O)COCc2ccccc2)NC(=O)[C@@H](CCC(=O)NC(C)(C)C)NC3=O)c1` stands 80.3%; under `CN(C)c1cccc(Oc2cc3c(cc2NC(=O)COCc2ccc(C(F)(F)F)cc2)NC(=O)[C@@H](CCC(=O)N2CCC(F)CC2)NC3=O)c1`, 91.7%; under `COC(=O)CC[C@H]1NC(=O)c2cc(Oc3cccc(N(C)C)c3)c(NC(=O)COCc3ccc(Cl)cc3)cc2NC1=O`, 86.3%.

The next series concerns the target T2, Nucleotide-binding oligomerization domain-containing protein 2. Put plainly: Antagonist activity at human NOD2 expressed in HEK-Blue cells assessed as inhibition of MDP-stimulated cell activation at 10 uM preincubated for 3 hrs followed by MDP addition measured after 20 hrs by SEAP reporter gene assay.
Conditions: not given
The class given is cell-based. Summed up:
as §1
In the case of `CCN(CC)C(=O)CC[C@H]1NC(=O)c2cc(Oc3cccc(N(C)C)c3)c(NC(=O)COCc3ccccc3)cc2NC1=O`, the inhibition worked out at 76.9%.
With `COC(=O)CC[C@H]1NC(=O)c2cc(Oc3cccc(N(C)C)c3)c(NC(=O)COCc3ccc(C#N)cc3)cc2NC1=O`, the inhibition stood at 67.9%.
Still for that read-out and setting: under `CN(C)c1cccc(Oc2cc3c(cc2NC(=O)COCc2ccccc2)NC(=O)[C@@H](CCC(=O)NC(C)(C)C)NC3=O)c1` stands 92.1%; under `CN(C)c1cccc(Oc2cc3c(cc2NC(=O)COCc2ccc(C(F)(F)F)cc2)NC(=O)[C@@H](CCC(=O)N2CCC(F)CC2)NC3=O)c1`, 94.7%.
`COC(=O)CC[C@H]1NC(=O)c2cc(Oc3cccc(N(C)C)c3)c(NC(=O)COCc3ccc(Cl)cc3)cc2NC1=O`: the inhibition was found to be 90.7%.

Another series has the same target. Put plainly: Antagonist activity at human NOD2 expressed in HEK-Blue cells assessed as inhibition of MDP-stimulated cell activation preincubated for 3 hrs followed by MDP addition measured after 20 hrs by SEAP reporter gene assay.
Conditions: not given
The class given is cell-based. Summed up:
as §1
As for `CCN(CC)C(=O)CC[C@H]1NC(=O)c2cc(Oc3cccc(N(C)C)c3)c(NC(=O)COCc3ccccc3)cc2NC1=O`, the pIC50 (commonly the negative decadic logarithm of the IC50, by convention in mol/L) was 5.47.
The same measure, in the same setting: with `COC(=O)CC[C@H]1NC(=O)c2cc(Oc3cccc(N(C)C)c3)c(NC(=O)COCc3ccc(C#N)cc3)cc2NC1=O` the figure was 5.60.
The same measure, in the same setting: under `CN(C)c1cccc(Oc2cc3c(cc2NC(=O)COCc2ccccc2)NC(=O)[C@@H](CCC(=O)NC(C)(C)C)NC3=O)c1` stands 5.64; under `CN(C)c1cccc(Oc2cc3c(cc2NC(=O)COCc2ccc(C(F)(F)F)cc2)NC(=O)[C@@H](CCC(=O)N2CCC(F)CC2)NC3=O)c1`, 6.38.
As to `COC(=O)CC[C@H]1NC(=O)c2cc(Oc3cccc(N(C)C)c3)c(NC(=O)COCc3ccc(Cl)cc3)cc2NC1=O`, the pIC50 is 5.91.

In a further series the target is T1, Nucleotide-binding oligomerization domain-containing protein 1 (Homo sapiens). Put plainly: Antagonist activity at human NOD1 expressed in HEK-blue cells assessed as inhibition of C12-iE-DAP-stimulated cell activation at 5 uM preincubated for 3 hrs followed by C12-iE-DAP addition measured after 20 hrs by SEAP reporter gene assay. The class given is cell-based.
Conditions: not given
Regarding `CCN(CC)C(=O)CC[C@H]1NC(=O)c2cc(Oc3cccc(N(C)C)c3)c(NC(=O)COCc3ccccc3)cc2NC1=O`, the inhibition stood at 80.5%.
In the case of `COC(=O)CC[C@H]1NC(=O)c2cc(Oc3cccc(N(C)C)c3)c(NC(=O)COCc3ccc(C#N)cc3)cc2NC1=O`, the inhibition is 65.4%.
Turning to `CN(C)c1cccc(Oc2cc3c(cc2NC(=O)COCc2ccccc2)NC(=O)[C@@H](CCC(=O)NC(C)(C)C)NC3=O)c1`, the inhibition was 80.3%.
With `CN(C)c1cccc(Oc2cc3c(cc2NC(=O)COCc2ccc(C(F)(F)F)cc2)NC(=O)[C@@H](CCC(=O)N2CCC(F)CC2)NC3=O)c1`, the inhibition amounted to 90.2%.
Regarding `COC(=O)CC[C@H]1NC(=O)c2cc(Oc3cccc(N(C)C)c3)c(NC(=O)COCc3ccc(Cl)cc3)cc2NC1=O`, the inhibition worked out at 90.7%.

System in the next series: not listed separately
Put plainly: Cytotoxicity against HEK-Blue cells by SRB assay. The class given is cell-based. The settings on record: human. (In general: Sulforhodamine B stains cellular protein and so reports cell mass.)
Consider `CN(C)c1cccc(Oc2cc3c(cc2NC(=O)COCc2ccc(C(F)(F)F)cc2)NC(=O)[C@@H](CCC(=O)N2CCC(F)CC2)NC3=O)c1`, for which the Activity result is recorded as “Toxic”.

A further series has as its target T3, Nucleotide-binding oligomerization domain-containing protein 1 (Homo sapiens, UniProt Q9Y239).
T3 sequence (Q9Y239 whole entry): T1 sequence (whole entry)
In words: Antagonist activity at human NOD1 expressed in HEK-blue cells assessed as inhibition of C12-iE-DAP-stimulated cell activation preincubated for 3 hrs followed by C12-iE-DAP addition measured after 20 hrs by SEAP reporter gene assay.
Conditions: not given
The class given is cell-based. The procedure, abridged: as §1
With `CCN(CC)C(=O)CC[C@H]1NC(=O)c2cc(Oc3cccc(N(C)C)c3)c(NC(=O)COCc3ccccc3)cc2NC1=O`, the pIC50 was 5.90.
Take `COC(=O)CC[C@H]1NC(=O)c2cc(Oc3cccc(N(C)C)c3)c(NC(=O)COCc3ccc(C#N)cc3)cc2NC1=O`: the pIC50 is 5.40.
For `CN(C)c1cccc(Oc2cc3c(cc2NC(=O)COCc2ccccc2)NC(=O)[C@@H](CCC(=O)NC(C)(C)C)NC3=O)c1`, the pIC50 was 5.95.
On to `CN(C)c1cccc(Oc2cc3c(cc2NC(=O)COCc2ccc(C(F)(F)F)cc2)NC(=O)[C@@H](CCC(=O)N2CCC(F)CC2)NC3=O)c1`, for which the pIC50 is 6.24.
For `COC(=O)CC[C@H]1NC(=O)c2cc(Oc3cccc(N(C)C)c3)c(NC(=O)COCc3ccc(Cl)cc3)cc2NC1=O`, the pIC50 was 6.21.
